14 molecules from PubChem BioAssay can be followed below.

Assay [1] in a line: Her2 expression decrease, cell viability multiplex – SKBR3 breast tumor cells, AlphaScreen, ATP viability, primary screen (AID 461;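 active = Her2 level under about 52% in both replicate screens, with viability over 70% of control, limit read from the data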;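 for Her2 level: lower value means less Her2 protein in the cells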;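 for viability: percent of carrier control wells set as 100% viability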). To be noted: SKBR3 Her2 protein level, 18-24 h, measured here: SKBR3 viability, ATP luminescence, at 10 µM.
The target in assay [2] is Receptor tyrosine-protein kinase erbB-2 (Homo sapiens) (UniProt P04626). Described as above. The conditions noted are these: 18-24 h, at 10 µM, stronger effect = lower value.
Assay [3] is described as follows: reduced viability of SK-BR-3 breast cancer cells – cell-based, 24 h, human, pilot screen (AID 572).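 Note: compound exposure lasted between 18 and 24 h rather than exactly 24 h; 100% = carrier-treated control wells.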 To be noted: SK-BR-3 viability, CellTiter-Glo luminescence, at 10 µM, stronger effect = lower value.
Assay [4] can be described thus: HUVEC growth inhibition – cell-based, human, primary screen (AID 575;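 active = viability at or below 30% in both replicate assays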;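 note: 100% = median of untreated cell wells with 0.1% DMSO on each plate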). The conditions noted are these: HUVEC proliferation, CellTiter-Glo luminescence, 72 h; at 10 µM; stronger effect = lower value. In short, it runs like this: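 material = primary HUVEC, no more than 12 passages | input = 1250 cells per well | controls = vehicle and MePR control wells | measured by = CTG luminescence | times = 72 h compound incubation | format = collagen-coated 384-well format | read-out = % viability vs DMSO wells | doses = single 10 µM dose, 0.1% DMSO, from 5x medium stock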

A short description of assay [5]: H69AR cell proliferation blockers – human, duplicate replicates, primary screen (AID 580;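 active = viability at or under a set limit in both replicates, limit being median viability minus 3 SD, cut at about 48% in these data, passing the limit was not always enough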;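 note: 100% = mean luminescence of untreated wells and 0% = no signal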). The conditions noted are these: H69AR lung tumor cells viability, ATP luminescence, 72 h; at 10 µM; stronger effect = lower value.
The nature of assay [6]: MRP1 drug-resistance reversers in H69AR cells – cell-based, doxorubicin co-treatment, pilot screen (AID 601;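 active = viability loss from added drug above about 55%, and viability with drug at most 40%, in both replicates, limit read from the data, passing the limit was not always enough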). The conditions noted are these: CellTiter-Glo, 72 h, at 10 µM; for differential viability (reversal): stronger effect = higher value.
Assay [7] in a line: yeast transport mutant growth inhibition pilot in 384-well plates, post-Golgi transport modulator project (AID 636; in the data active = inhibition above about 31%). The conditions noted are these: absorbance 615 nm, about 18 h, stronger effect = higher value.
Assay [8] in a line: growth suppression of yeast trafficking mutant, preliminary HTS, modulators of trafficking downstream of Golgi apparatus project, 1536-format plate, OD 615 nm (AID 637; in the data active = inhibition above about 30%). The conditions noted are these: yeast transport mutant growth, absorbance 615 nm, 18 h; stronger effect = higher value.
The mark [9] stands for this setting: H69AR cells + 2 uM doxorubicin, measured here: viability with 2 uM doxorubicin, stronger effect = lower value.
[10] abbreviates: H69AR cells, compound alone cytotoxicity.

Molecules are shown by their SMILES. Calls of active or inactive are those of the source.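 Rule for the calls, unless noted: active = viability at or below 10% of carrier control in both of two separate runs; inconclusive = viability at or below 10% in only one of the two runs; inactive = the rest.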

Chain of Receptor tyrosine-protein kinase erbB-2 (Homo sapiens) (P04626 whole entry, looked up): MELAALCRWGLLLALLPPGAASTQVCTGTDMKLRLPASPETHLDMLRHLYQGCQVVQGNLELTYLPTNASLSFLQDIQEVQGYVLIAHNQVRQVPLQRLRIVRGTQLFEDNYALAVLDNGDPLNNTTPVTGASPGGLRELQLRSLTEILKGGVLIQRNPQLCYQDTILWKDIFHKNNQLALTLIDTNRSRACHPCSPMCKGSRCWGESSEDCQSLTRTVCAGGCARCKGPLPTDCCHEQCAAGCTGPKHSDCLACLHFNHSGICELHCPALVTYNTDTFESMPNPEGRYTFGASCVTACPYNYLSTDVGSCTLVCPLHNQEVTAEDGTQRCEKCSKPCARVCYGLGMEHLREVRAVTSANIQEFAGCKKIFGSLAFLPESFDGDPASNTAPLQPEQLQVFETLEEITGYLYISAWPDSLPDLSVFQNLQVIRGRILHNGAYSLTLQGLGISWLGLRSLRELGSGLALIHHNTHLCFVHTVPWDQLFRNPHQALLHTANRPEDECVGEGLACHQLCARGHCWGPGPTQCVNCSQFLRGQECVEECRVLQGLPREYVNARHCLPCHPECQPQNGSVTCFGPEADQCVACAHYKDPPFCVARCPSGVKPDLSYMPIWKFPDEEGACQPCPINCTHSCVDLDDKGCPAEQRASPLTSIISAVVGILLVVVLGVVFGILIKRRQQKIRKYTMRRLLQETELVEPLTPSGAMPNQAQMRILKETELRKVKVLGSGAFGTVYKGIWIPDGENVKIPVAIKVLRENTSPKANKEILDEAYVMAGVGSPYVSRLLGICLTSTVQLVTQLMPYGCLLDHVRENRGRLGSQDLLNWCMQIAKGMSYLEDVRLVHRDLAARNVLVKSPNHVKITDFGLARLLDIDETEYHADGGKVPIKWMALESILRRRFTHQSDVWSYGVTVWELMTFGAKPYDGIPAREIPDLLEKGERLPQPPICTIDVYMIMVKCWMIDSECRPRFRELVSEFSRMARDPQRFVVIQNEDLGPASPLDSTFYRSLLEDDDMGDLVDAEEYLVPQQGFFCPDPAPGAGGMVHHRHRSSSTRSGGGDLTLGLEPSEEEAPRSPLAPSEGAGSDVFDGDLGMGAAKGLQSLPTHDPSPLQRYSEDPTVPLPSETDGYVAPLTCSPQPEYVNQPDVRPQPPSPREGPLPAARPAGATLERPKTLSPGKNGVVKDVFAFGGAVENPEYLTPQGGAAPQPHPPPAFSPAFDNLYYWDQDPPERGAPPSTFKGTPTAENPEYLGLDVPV

`CCS(=O)(=O)Nc1ccc(C(=O)CC2(O)C(=O)Nc3ccccc32)cc1` (stereo not given): the viability is 105% in assay [1]; 105% (inactive) in assay [3]; 90.3% (inactive) in assay [4]; 89.5% (inactive) in assay [5]; 97.3% in assay [6] (setting [9]); 89.5% in assay [6] (setting [10]). The Her2 level in assay [2] was 91% (inactive). For the same molecule, in assay [6] (H69AR cells + 2 uM doxorubicin), the differential viability (reversal) is -7.81% (inactive). Further, the values for the inhibition in assay [7] and in assay [8] were -5.87% (inactive) and 2.13% (inactive), respectively.

In the case of `COC(=O)N1CC(c2ccccc2)CC1=O` (stereo not given), the viability in assay [1] is 96.5%; in assay [3] it was 96.5% (inactive); in assay [4], 101% (inactive); in assay [5] it was 100% (inactive); in assay [6] (setting [9]), 85%; in assay [6] (setting [10]) it was 100%. In addition, the Her2 level in assay [2] is 81.5% (inactive). The differential viability (reversal) in assay [6] (H69AR cells + 2 uM doxorubicin) was 15.1% (inactive). Further, the inhibition in assay [7] is -9.04% (inactive); in assay [8] it was -6.51% (inactive).

In the case of `Oc1ccccc1C1=Nc2nc3ccccc3n2C(c2ccccc2)C1` (stereo not given), the viability was 75.5% in assay [1]; 75.5% (inactive) in assay [3]; 103% (inactive) in assay [4]; 65% (inactive) in assay [5]; 77.7% in assay [6] (setting [9]); 65% in assay [6] (setting [10]). For the same molecule, the Her2 level in assay [2] is 86.5% (inactive). Moreover, in assay [6] (H69AR cells + 2 uM doxorubicin), the differential viability (reversal) is -12.7% (inactive). For the same molecule, the inhibition was -7.24% (inactive) in assay [7] and -1.15% (inactive) in assay [8].

As for `N#Cc1ccc(CSc2nnc(-c3cnccn3)o2)cc1`, the viability was 106% in assay [1]; 106% (inactive) in assay [3]; 93.8% (inactive) in assay [4]; 106% (inactive) in assay [5]; 82.5% in assay [6] (setting [9]); 106% in assay [6] (setting [10]). In addition, the Her2 level in assay [2] was 110% (inactive). Besides, the differential viability (reversal) in assay [6] (H69AR cells + 2 uM doxorubicin) was 23.4% (inactive). Moreover, the inhibition in assay [7] was -0.67% (inactive); in assay [8], -0.97% (inactive).

For `O=S(=O)(NC1=NCCC1)c1cccs1`, the viability in assay [1] was 106%; in assay [3] it was 106% (inactive); in assay [4] it was 114% (inactive); in assay [5], 107% (inactive); in assay [6] (setting [9]) it was 91.2%; in assay [6] (setting [10]), 107%. The Her2 level in assay [2] is 94% (inactive). For the same molecule, in assay [6] (H69AR cells + 2 uM doxorubicin), the differential viability (reversal) is 15.3% (inactive). The inhibition in assay [7] was -5.68% (inactive); in assay [8], -2.67% (inactive).

As for `Cc1ccc(/C=N/n2nnnc2N)o1`, the viability in assay [1] is 93%; in assay [3] it was 93% (inactive); in assay [4], 111% (inactive); in assay [5], 95.1% (inactive); in assay [6] (setting [9]), 84.5%; in assay [6] (setting [10]), 95.1%. Also, the Her2 level in assay [2] was 88% (inactive). Further, the differential viability (reversal) in assay [6] (H69AR cells + 2 uM doxorubicin) was 10.6% (inactive). For the same molecule, the inhibition in assay [7] is -8.38% (inactive); in assay [8], -10.5% (inactive).

With `CC1NC(=O)NC1CCCCCC(=O)NCCc1ccccc1` (stereo not given), the viability in assay [1] is 112%; in assay [3], 112% (inactive); in assay [4] it was 90.4% (inactive); in assay [5] it was 93.3% (inactive); in assay [6] (setting [9]), 85.9%; in assay [6] (setting [10]) it was 93.3%. In addition, in assay [2], the Her2 level is 80% (inactive). For the same molecule, in assay [6] (H69AR cells + 2 uM doxorubicin), the differential viability (reversal) was 7.38% (inactive). In addition, the inhibition is -5.07% (inactive) in assay [7] and 0.79% (inactive) in assay [8].

For the molecule `Cc1cc(NC(=O)COc2cccc3cccnc23)no1`, the viability was 93% in assay [1]; 93% (inactive) in assay [3]; 102% (inactive) in assay [4]; 81% (inactive) in assay [5]; 79.5% in assay [6] (setting [9]); 81% in assay [6] (setting [10]). Moreover, in assay [2], the Her2 level is 75% (inactive). In addition, the differential viability (reversal) in assay [6] (H69AR cells + 2 uM doxorubicin) is 1.54% (inactive). In addition, the inhibition was -5.47% (inactive) in assay [7] and -2.79% (inactive) in assay [8].

Regarding `O=C(c1ccccc1Br)N1CCN(c2ccccc2)CC1`, the viability in assay [1] was 85%; in assay [3] it was 85% (inactive); in assay [4], 93.6% (inactive); in assay [5], 102% (inactive); in assay [6] (setting [9]) it was 88.9%; in assay [6] (setting [10]), 102%. The Her2 level in assay [2] was 83.5% (inactive). Moreover, the differential viability (reversal) in assay [6] (H69AR cells + 2 uM doxorubicin) was 12.9% (inactive). For the same molecule, the inhibition in assay [7] is -8.22% (inactive); in assay [8], -4.76% (inactive).

Regarding `Cc1nn(C)c(C)c1CN(C)C(=O)c1cc2nc(-c3ccco3)cc(C(F)(F)F)n2n1`, the viability in assay [1] is 77%; in assay [3], 77% (inactive); in assay [4], 109% (inactive); in assay [5] it was 86.6% (inactive); in assay [6] (setting [9]) it was 85.9%; in assay [6] (setting [10]), 86.6%. Further, the Her2 level in assay [2] is 94.5% (inactive). In assay [6] (H69AR cells + 2 uM doxorubicin), the differential viability (reversal) is 0.655% (inactive). The inhibition is 1.67% (inactive) in assay [7] and -9.33% (inactive) in assay [8].

Regarding `Cn1c(=O)c2c(nc(SCCCO)n2Cc2ccccc2Cl)n(C)c1=O`, the viability is 80.5% in assay [1]; 80.5% (inactive) in assay [3]; 67.2% (inactive) in assay [4]; 79.3% (inactive) in assay [5]; 27.9% in assay [6] (setting [9]); 79.3% in assay [6] (setting [10]). In assay [2], the Her2 level is 78.5% (inactive). For the same molecule, the differential viability (reversal) in assay [6] (H69AR cells + 2 uM doxorubicin) was 51.5% (inactive). For the same molecule, the inhibition is -1.6% (inactive) in assay [7] and 2.62% (inactive) in assay [8].

As for `Cc1nc2nc(Cc3ccccc3)[nH]n2c(=O)c1Cc1ccccc1`, the viability in assay [1] is 117%; in assay [3], 117% (inactive); in assay [4], 96.6% (inactive); in assay [5], 96.2% (inactive); in assay [6] (setting [9]) it was 87.4%; in assay [6] (setting [10]), 96.2%. Also, the Her2 level in assay [2] was 104% (inactive). In addition, in assay [6] (H69AR cells + 2 uM doxorubicin), the differential viability (reversal) was 8.81% (inactive). The inhibition in assay [7] is -0.53% (inactive); in assay [8], 1.64% (inactive).

`Cc1ccc(-n2nnnc2SCC(=O)c2cc(C)n(-c3cc(C)on3)c2C)cc1`: the viability was 91% in assay [1]; 91% (inactive) in assay [3]; 88.5% (inactive) in assay [4]; 65.4% (inactive) in assay [5]; 93.6% in assay [6] (setting [9]); 65.4% in assay [6] (setting [10]). In addition, the Her2 level in assay [2] was 83% (inactive). Also, the differential viability (reversal) in assay [6] (H69AR cells + 2 uM doxorubicin) was -28.2% (inactive). In addition, the inhibition in assay [7] is -2.86% (inactive); in assay [8], 1.11% (inactive).

In the case of `COCCNc1nc(SCC(=O)N2CCN(c3ccccc3)CC2)nc2ccccc12`, the viability was 72% in assay [1]; 72% (inactive) in assay [3]; 84.4% (inactive) in assay [4]; 84.3% (inactive) in assay [5]; 73.9% in assay [6] (setting [9]); 84.3% in assay [6] (setting [10]). For the same molecule, the Her2 level in assay [2] is 81.5% (inactive). In assay [6] (H69AR cells + 2 uM doxorubicin), the differential viability (reversal) was 10.4% (inactive). Also, the inhibition in assay [7] is -7.6% (inactive); in assay [8], -1.48% (inactive).
